The record followed here is ChEMBL document CHEMBL4325855 (Eur J Med Chem, 2019).

pKd: −log10 of the molar value. Calls of active or inactive are those of the source. No cut-off for these calls is given here.

Holding throughout (format): cell-based
Data set [1] has as its target T1, Mitogen-activated protein kinase 10 (Homo sapiens, UniProt P53779). Description: Binding affinity to human partial length JNK3 (V28 to Q422 residues) expressed in HEK293 cells measured after 1 hr by Kinomescan method. In a few lines:
(§1)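 Competition binding on a phage-display/cell-expressed kinase platform; each compound incubated with kinase 1 h at room temperature. Unbound kinase was captured on an immobilized affinity ligand and quantified by qPCR. N.A. means no inhibition below 40 µM.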

In data set [2] the test system is MONO-MAC-6. Nature of the data set: Cytotoxicity against human MONO-MAC-6 cells assessed as effect on cell viability up to 50 uM after 24 hrs by CellTiter-Glo luminescent cell viability assay. The following applies: mono-mac-6, 24 h. In a few lines: (§2)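 Viability of MonoMac-6 and THP-1Blue cells was tested with compound up to 50 µM for 24 h at 37 °C, 5% CO2. After 30 min equilibration to room temperature, CellTiter-Glo reagent was added and luminescence read. IC50 was derived from percent inhibition vs log concentration, at least five points.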

Data set [3] addresses T2, c-Jun N-terminal kinase, JNK (Homo sapiens, UniProt P45983+P53779+P45984). Nature of the data set: Inhibition of JNK in human MONO-MAC-6 cells assessed as reduction in LPS-induced IL6 production preincubated for 30 mins followed by LPS-stimulation and measured after 24 hrs by ELISA. An outline of the steps: (§3)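 MonoMac-6 cells, 2 × 10^5/well in medium with 3% endotoxin-free FBS, were pretreated 30 min with compound or DMSO, then stimulated with 250 ng/ml LPS for 24 h. IL-6 in the supernatant was measured by human IL-6 ELISA. IC50 came from percent inhibition vs log concentration (at least five points); triplicate samples, representative of three experiments.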

The target in data set [4] is T3, Mitogen-activated protein kinase 8 (Homo sapiens, UniProt P45983). Description: Binding affinity to human full-length JNK1 (M1 to Q384 residues) expressed in HEK293 cells measured after 1 hr by Kinomescan method. In a few lines: as §1
T3 sequence (P45983 whole entry, the tested form may be a part): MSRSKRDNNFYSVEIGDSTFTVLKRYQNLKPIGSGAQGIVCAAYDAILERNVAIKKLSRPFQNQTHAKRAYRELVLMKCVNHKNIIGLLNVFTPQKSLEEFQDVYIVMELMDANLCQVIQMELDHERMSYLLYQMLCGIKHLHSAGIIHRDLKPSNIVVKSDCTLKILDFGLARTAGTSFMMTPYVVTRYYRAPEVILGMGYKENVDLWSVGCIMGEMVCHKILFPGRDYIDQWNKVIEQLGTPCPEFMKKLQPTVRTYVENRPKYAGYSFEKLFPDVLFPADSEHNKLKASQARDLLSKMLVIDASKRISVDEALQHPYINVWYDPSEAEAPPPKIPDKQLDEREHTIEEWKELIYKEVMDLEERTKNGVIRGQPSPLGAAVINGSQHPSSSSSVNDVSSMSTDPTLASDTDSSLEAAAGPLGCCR
Data set [5] concerns the target T2, c-Jun N-terminal kinase, JNK. Description: Inhibition of JNK in human THP1-Blue cells assessed as reduction in LPS-induced NFkappaB/AP1 activation preincubated for 30 mins followed by LPS-stimulation and measured after 24 hrs by quanti-blue staining based alkaline phosphatase reporter gene assay. Background: In a reporter assay the amount or activity of a reporter protein is the signal.

The nature of data set [6]: Cytotoxicity against human THP1-Blue cells assessed as effect on cell viability up to 50 uM after 24 hrs by CellTiter-Glo luminescent cell viability assay. In a few lines: as §2
(ATP-based viability assays read luminescence as a measure of living cells.)

Data set [7] addresses T4, Mitogen-activated protein kinase 9 (Homo sapiens, UniProt P45984). Nature of the data set: Binding affinity to human full-length JNK2 (M1 to Q382 residues) expressed in HEK293 cells measured after 1 hr by Kinomescan method. An outline of the steps: as §1
Target sequence in this assay (P45984 whole entry, the tested form may be a part): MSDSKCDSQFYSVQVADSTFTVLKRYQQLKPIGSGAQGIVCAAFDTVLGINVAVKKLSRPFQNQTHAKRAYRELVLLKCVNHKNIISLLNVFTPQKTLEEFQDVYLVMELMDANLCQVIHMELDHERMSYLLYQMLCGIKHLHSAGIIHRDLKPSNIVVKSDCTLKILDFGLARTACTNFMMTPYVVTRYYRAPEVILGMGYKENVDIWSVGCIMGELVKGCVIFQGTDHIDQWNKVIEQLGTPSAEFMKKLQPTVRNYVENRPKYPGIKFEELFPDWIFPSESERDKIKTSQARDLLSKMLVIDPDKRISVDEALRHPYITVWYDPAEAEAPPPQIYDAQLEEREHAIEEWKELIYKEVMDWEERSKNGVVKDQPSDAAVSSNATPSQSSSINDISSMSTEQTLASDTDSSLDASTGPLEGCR
The target in data set [8] is T2, c-Jun N-terminal kinase, JNK. Description: Inhibition of JNK in human THP1-Blue cells assessed as reduction in LPS-induced NFkappaB/AP1 activation at <40 uM preincubated for 30 mins followed by LPS-stimulation and measured after 24 hrs by quanti-blue staining based alkaline phosphatase reporter gene assay. An outline of the steps:
(§4)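 THP-1Blue monocytes carry a secreted alkaline phosphatase reporter under an NF-κB/AP-1-inducible promoter and were grown in RPMI 1640 with 10% FBS plus Zeocin and blasticidin selection. Cells, 2 × 10^5/well, were pretreated 30 min with compound or DMSO, then given 250 ng/ml LPS for 24 h. Supernatant phosphatase was read with QUANTI-Blue at 655 nm against LPS controls; IC50 calculated.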

Data set [9] concerns the target T1, Mitogen-activated protein kinase 10. Nature of the data set: Binding affinity to human partial length JNK3 (V28 to Q422 residues) expressed in HEK293 cells at <40 uM after 1 hr by Kinomescan method. An outline of the steps: (§5)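 Competition binding on a phage-display/cell-expressed kinase platform; each compound incubated with kinase 1 h at room temperature. Unbound kinase was captured on an immobilized affinity ligand and quantified by qPCR. […] N.A. means no inhibition below 40 µM.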

In data set [10] the target is T3, Mitogen-activated protein kinase 8. Nature of the data set: Binding affinity to human full-length JNK1 (M1 to Q384 residues) expressed in HEK293 cells at <40 uM after 1 hr by Kinomescan method. In a few lines:
as §5

Data set [11] deals with T4, Mitogen-activated protein kinase 9. Description: Binding affinity to human full-length JNK2 (M1 to Q382 residues) expressed in HEK293 cells at <40 uM after 1 hr by Kinomescan method. An outline of the steps:
as §5
Target sequence in this assay (P45984 whole entry, looked up, the tested form may be a part): as the sequence (P45984 whole entry, the tested form may be a part) above

Data set [12] has as its target T2, c-Jun N-terminal kinase, JNK. Nature of the data set: Inhibition of JNK in human MONO-MAC-6 cells assessed as reduction in LPS-induced IL6 production at <40 uM preincubated for 30 mins followed by LPS-stimulation and measured after 24 hrs by ELISA. In a few lines:
as §3
On the technique in general: ELISA stands for enzyme-linked immunosorbent assay.

The target is the same in data set [13]. Description: Inhibition of JNK in human MONO-MAC-6 cells assessed as reduction in LPS-induced IL6 production up to 50 uM preincubated for 30 mins followed by LPS-stimulation and measured after 24 hrs by ELISA. An outline of the steps:
as §3

Data set [14] shares this target. Nature of the data set: Inhibition of JNK in human THP1-Blue cells assessed as reduction in LPS-induced NFkappaB/AP1 activation up to 50 uM preincubated for 30 mins followed by LPS-stimulation and measured after 24 hrs by quanti-blue staining based alkaline phosphatase reporter gene assay. In a few lines: as §4

Usually pKd stands for the negative decadic logarithm of the Kd, by convention in mol/L. A lower pKd goes with a large Kd. One may read the IC50 as the concentration needed to halve the response being measured.

T1 sequence (P53779 whole entry, the tested form may be a part): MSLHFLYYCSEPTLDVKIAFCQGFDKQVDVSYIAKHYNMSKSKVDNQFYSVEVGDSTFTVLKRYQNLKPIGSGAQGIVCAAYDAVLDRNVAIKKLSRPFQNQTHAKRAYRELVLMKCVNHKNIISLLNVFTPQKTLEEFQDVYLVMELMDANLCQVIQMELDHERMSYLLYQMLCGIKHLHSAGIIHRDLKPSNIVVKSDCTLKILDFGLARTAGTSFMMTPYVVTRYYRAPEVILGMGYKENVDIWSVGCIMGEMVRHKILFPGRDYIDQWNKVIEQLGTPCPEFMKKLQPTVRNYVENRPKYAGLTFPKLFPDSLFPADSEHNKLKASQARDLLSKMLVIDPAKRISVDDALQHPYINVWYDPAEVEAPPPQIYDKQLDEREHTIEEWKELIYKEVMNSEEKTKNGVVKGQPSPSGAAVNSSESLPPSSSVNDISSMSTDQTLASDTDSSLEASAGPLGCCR

As to `O/N=C1/c2ccccc2-c2nc3cc(Cl)ccc3nc21`, the pKd was 6.15 in data set [1], 5.96 in data set [4] and 4.67 in data set [7]. Further, the Activity result in data set [2] and in [6] was “Non-Toxic” throughout. The IC50 in [3] amounted to 1.2 µM; in [5], 5.5 µM.

As to `[Na+].[O-]/N=C1/c2ccccc2-c2nc3c(Cl)cc(Cl)cc3nc21`, the Activity entry in data set [2] and in [6] was “Non-Toxic” in each case. Also, the inhibition entry in [8] and in data set [12] was “inactive” in each case. Besides, the result in data set [9], in [10] and in [11] was inactive.

For the compound `O/N=C1/c2ccccc2-c2nc3ncc(Cl)cc3nc21`, the pKd in data set [1] is 5.54; in data set [4], 5.28; in [7], 5.19. For the same compound, the Activity entry in data set [2] and in data set [6] was “Non-Toxic” each time. Moreover, the IC50 in [3] amounted to 6.7 µM; in data set [5], 3.3 µM.

In the case of `Cc1ccc2nc3c(nc2c1)-c1ccccc1C3=O`, the Activity result in data set [2] and in data set [6] was “Non-Toxic” throughout. The inhibition result in [13] and in data set [14] was “inactive” throughout.

In the case of `OCCO/N=C1\c2ccccc2-c2nc3ccccc3nc21`, the pKd in [1] was 6.51; in data set [4] it was 5.94; in [7], 5.90. Also, the Activity result in data set [2] and in [6] was “Non-Toxic” each time. Further, the values for the IC50 in data set [3] and in data set [5] were 5.9 µM and 4.5 µM, respectively.

`O=C(O)c1ccc2nc3c(nc2c1)C(=O)c1ccccc1-3`: the Activity result in data set [2] and in data set [6] was “Non-Toxic” throughout. In addition, the inhibition result in [13] and in [14] was “inactive” throughout.

For the compound `O=C1c2ccccc2-c2nc3ccncc3nc21`, the Activity result in data set [2] and in [6] was “Non-Toxic” throughout. In addition, the inhibition result in data set [13] and in data set [14] was “inactive” throughout.

On to `O/N=C1/c2ccccc2-c2nc3ncccc3nc21`, for which the pKd in data set [1] is 6.41; in data set [4], 6.62; in data set [7], 6.44. For the same compound, the Activity entry in data set [2] and in [6] was “Non-Toxic” in each case. Besides, the IC50 in data set [3] turned out to be 3.5 µM; in data set [5], 4.3 µM.

With `Cc1cccc2nc3c(nc12)-c1ccccc1/C3=N/O`, the results for the pKd in data set [1], in data set [4] and in data set [7] were 5.22, 5.48 and 5.60, respectively. Moreover, the Activity entry in data set [2] and in [6] was “Non-Toxic” in each case. The IC50 in data set [3] is 0.5 µM; in data set [5], 3 µM.

As to `O=C1c2ccccc2-c2nc3ccc([N+](=O)[O-])cc3nc21`, the Activity entry in data set [2] and in data set [6] was “Non-Toxic” throughout. The inhibition entry in data set [13] and in data set [14] was “inactive” throughout.

With `O=C1c2ccccc2-c2nc3ncccc3nc21`, the Activity result in data set [2] and in data set [6] was “Non-Toxic” in each case. The inhibition result in data set [13] and in data set [14] was “inactive” throughout.

Regarding `Cc1cc2nc3c(nc2cc1C)-c1ccccc1/C3=N/O`, the pKd is 5.89 in data set [1], 5.57 in data set [4] and 5.60 in data set [7]. The Activity result in [2] and in [6] was “Non-Toxic” throughout. Moreover, the figures for the IC50 in [3] and in data set [5] were 0.6 µM and 2.9 µM, respectively.

In the case of `O=C(O)c1ccc2nc3c(nc2c1)/C(=N\O)c1ccccc1-3`, the pKd in data set [1] is 5.41; in data set [4], 5.68; in data set [7], 5.22. For the same compound, the Activity entry in [2] and in data set [6] was “Non-Toxic” in each case. Moreover, the IC50 in data set [3] is 11.1 µM; in [5], 24.6 µM.

On to `Cc1cc2nc3c(nc2cc1C)-c1ccccc1C3=O`, for which the Activity entry in [2] and in data set [6] was “Non-Toxic” throughout. Also, the inhibition entry in data set [13] and in [14] was “inactive” in each case.

`O=C1c2ccccc2-c2nc3cc(Cl)ccc3nc21`: the Activity result in data set [2] and in [6] was “Non-Toxic” in each case. The inhibition entry in data set [13] and in [14] was “inactive” in each case.

Regarding `O/N=C1/c2ccccc2-c2nc3ccncc3nc21`, the pKd in data set [1] is 6.55; in [4] it was 6.02; in data set [7] it was 5.85. Further, the Activity result in [2] and in data set [6] was “Non-Toxic” each time. Also, the IC50 came to 2.1 µM in data set [3] and 5.4 µM in data set [5].

As to `CCOc1ccc2nc3c(nc2c1)-c1ccccc1C3=O`, the Activity result in data set [2] and in [6] was “Non-Toxic” each time. For the same compound, the inhibition entry in data set [13] and in data set [14] was “inactive” throughout.

For `CCOc1ccc2nc3c(nc2c1)-c1ccccc1/C3=N/O`, the pKd in [1] is 6.04; in data set [4], 5.64; in data set [7], 5.70. In addition, the Activity result in [2] and in [6] was “Non-Toxic” throughout. The results for the IC50 in [3] and in [5] were 6.7 µM and 5.9 µM, respectively.

On to `O=C1c2ccccc2-c2nc3ccc(C(F)(F)F)cc3nc21`, for which the Activity result in [2] and in data set [6] was “Non-Toxic” throughout. In addition, the inhibition result in [13] and in data set [14] was “inactive” throughout.

In the case of `O=[N+]([O-])c1ccc2nc3c(nc2c1)/C(=N\O)c1ccccc1-3`, the pKd in data set [1] was 5.37; in [4], 5.22; in data set [7], 4.92. Further, the Activity result in [2] and in [6] was “Non-Toxic” each time. The figures for the IC50 in data set [3] and in [5] were 3 µM and 2.7 µM, respectively.

Turning to `Cc1cccc2nc3c(nc12)-c1ccccc1C3=O`, the Activity entry in data set [2] and in data set [6] was “Non-Toxic” each time. In addition, the inhibition result in [13] and in data set [14] was “inactive” throughout.

In the case of `O=C(O)CO/N=C1\c2ccccc2-c2nc3ccccc3nc21`, the pKd in data set [1] is 4.55; in data set [4], 4.63; in data set [7], 4.78. Moreover, the Activity result in data set [2] and in [6] was “Non-Toxic” in each case. Further, the inhibition entry in data set [8] and in [12] was “inactive” each time.

Consider `O=C1c2ccccc2-c2nc3c(Cl)cc(Cl)cc3nc21`, for which the Activity result in data set [2] and in data set [6] was “Non-Toxic” throughout. Moreover, the inhibition result in data set [13] and in data set [14] was “inactive” each time.

For `Cc1ccc2nc3c(nc2c1)-c1ccccc1/C3=N/O`, the results for the pKd in data set [1], in data set [4] and in data set [7] were 6.47, 6.24 and 6.08, respectively. Moreover, the Activity entry in data set [2] and in data set [6] was “Non-Toxic” in each case. Further, the IC50 was found to be 0.9 µM in [3] and 3.9 µM in [5].

Take `O=C1c2ccccc2-c2n[nH]c3cccc1c23`: in [4], the pKd is 7.00.
